In ChEMBL document CHEMBL4321879, “Novel Class of Colony-Stimulating Factor 1 Receptor Kinase Inhibitors Based on an o-Aminopyridyl Alkynyl Scaffold as Potential Treatment for Inflammatory Disorders” (J Med Chem, 2020):

Tests used:
[1] = target: Receptor tyrosine-protein kinase erbB-2 (Homo sapiens) (UniProt P04626); experiment: Inhibition of recombinant Erbb2 (unknown origin) at 100 nM using poly (Glu, Tyr)4:1 as substrate measured after 1 hr by ELISA relative to control
In short: (§1)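 Recombinant kinase was incubated with compound in reaction buffer containing 5 μM ATP, in wells precoated with poly(Glu,Tyr) 4:1, for 1 h at 37 °C. Phosphorylation was detected by ELISA.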

[2] = target: Proto-oncogene tyrosine-protein kinase receptor Ret (Homo sapiens) (UniProt P07949); experiment: Inhibition of recombinant human N-terminal GST-tagged RET (658 to end residues) expressed in baculovirus infected Sf21 insect cells at 10 nM using poly (Glu, Tyr)4:1 as substrate measured after 1 hr by ELISA relative to control; in short: as §1
[3] = target: Proto-oncogene tyrosine-protein kinase receptor Ret (Homo sapiens) (UniProt P07949); experiment: Inhibition of recombinant human N-terminal GST-tagged RET (658 to end residues) expressed in baculovirus infected Sf21 insect cells at 100 nM using poly (Glu, Tyr)4:1 as substrate measured after 1 hr by ELISA relative to control; in short: as §1
RAW264.7 = experiment: Antiinflammatory activity in mouse RAW264.7 cells assessed as reduction in LPS-induced TNFalpha release measured after 24 hrs by ELISA; assay type: functional, cell-based; conditions: RAW264.7, 24 h
In short: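 RAW264.7 cells in DMEM with 10% FBS and 0.125% DMSO were incubated with compound, then primed with LPS 1 μg/mL for 24 h. Supernatant TNF-α and IL-6 measured by mouse ELISA. IC50 from log(inhibitor) versus normalized response nonlinear fit.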

[4] = target: Focal adhesion kinase 1 (Homo sapiens) (UniProt Q05397); experiment: Inhibition of recombinant human N-terminal His6-tagged FAK (411 to 686 residues) expressed in baculovirus infected Sf21 insect cells at 1000 nM using poly (Glu, Tyr)4:1 as substrate measured after 1 hr by ELISA relative to control; in short: as §1
[5] = target: Platelet-derived growth factor receptor beta (Homo sapiens) (UniProt P09619); experiment: Inhibition of recombinant human N-terminal His6-tagged PDGFRbeta (557 to end residues) expressed in baculovirus infected Sf21 insect cells at 100 nM using poly (Glu, Tyr)4:1 as substrate measured after 1 hr by ELISA relative to control
In short: (§2)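 ELISA kinase assay: recombinant kinase added to wells precoated with poly(Glu,Tyr)4:1 and incubated with compound in reaction buffer containing 5 μM ATP, 37 °C for 1 h; wells then washed before antibody detection.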

[6] = target: Tyrosine-protein kinase ABL1 (Homo sapiens) (UniProt P00519); experiment: Inhibition of recombinant human N-terminal His6-tagged Abl (27 to end residues) expressed in baculovirus infected Sf21 insect cells at 10 nM using poly (Glu, Tyr)4:1 as substrate measured after 1 hr by ELISA relative to control; in short: as §1
[7] = Clearance in Sprague-Dawley rat at 2 mg/kg, iv administered […] by LC-MS/MS analysis; assay type: ADME, organism-based; conditions: in vivo
In short: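 Male SD rats (200 ± 20 g) were fasted 12 h with free access to water, n = 3 per group. One group received 2 mg/kg iv in DMSO/EtOH/PEG300/saline (5/5/40/50). The other received 5 mg/kg by oral gavage in DMSO/HPMC (5/95). Femoral-vein plasma was taken at 15–1440 min, methanol-precipitated with internal standard, and measured by LC–MS/MS. Noncompartmental analysis; AUC by trapezoidal method.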

[8] = target: T1, Fibroblast growth factor receptor 3 (Homo sapiens, UniProt P22607); experiment: Inhibition of recombinant human N-terminal His6-tagged FGFR3 (447 to 761 residues) expressed in baculovirus infected Sf21 insect cells at 100 nM using poly (Glu, Tyr)4:1 as substrate measured after 1 hr by ELISA relative to control; in short: as §1
[9] = target: Activated CDC42 kinase 1 (Homo sapiens) (UniProt Q07912); experiment: Inhibition of recombinant human N-terminal GST-tagged ACK1 (1 to 389 residues) expressed in baculovirus infected Sf21 insect cells at 100 nM using poly (Glu, Tyr)4:1 as substrate measured after 1 hr by ELISA relative to control; in short: as §1
[10] = target: Platelet-derived growth factor receptor beta (Homo sapiens) (UniProt P09619); experiment: Inhibition of recombinant human N-terminal His6-tagged PDGFRbeta (557 to end residues) expressed in baculovirus infected Sf21 insect cells at 10 nM using poly (Glu, Tyr)4:1 as substrate measured after 1 hr by ELISA relative to control; in short: as §2
[11] = target: Tyrosine-protein kinase ABL1 (Homo sapiens) (UniProt P00519); experiment: Inhibition of recombinant human N-terminal His6-tagged Abl (27 to end residues) expressed in baculovirus infected Sf21 insect cells at 1000 nM using poly (Glu, Tyr)4:1 as substrate measured after 1 hr by ELISA relative to control; in short: as §1
[12] = target: Ephrin type-A receptor 2 (Homo sapiens) (UniProt P29317); experiment: Inhibition of recombinant human N-terminal His6-tagged EphA2 (596 to 900 residues) expressed in baculovirus infected Sf21 insect cells at 100 nM using poly (Glu, Tyr)4:1 as substrate measured after 1 hr by ELISA relative to control; in short: as §1
[13] = target: Vascular endothelial growth factor receptor 3 (Homo sapiens) (UniProt P35916); experiment: Inhibition of recombinant VEGFR3 (unknown origin) at 100 nM using poly (Glu, Tyr)4:1 as substrate measured after 1 hr by ELISA relative to control; in short: as §1
[14] = target: Vascular endothelial growth factor receptor 2 (Homo sapiens) (UniProt P35968); experiment: Inhibition of recombinant human VEGFR2 (D1-7) expressed in Spodoptera frugiperda insect cells at 100 nM using poly (Glu, Tyr)4:1 as substrate measured after 1 hr by ELISA relative to control; in short: as §2
[15] = target: Platelet-derived growth factor receptor alpha (Homo sapiens) (UniProt P16234); experiment: Inhibition of recombinant human N-terminal His6-tagged PDGFRalpha (550 to end residues) expressed in baculovirus infected Sf21 insect cells at 1000 nM using poly (Glu, Tyr)4:1 as substrate measured after 1 hr by ELISA relative to control; in short: as §2
[16] = target: Tyrosine-protein kinase ITK/TSK (Homo sapiens) (UniProt Q08881); experiment: Inhibition of recombinant human N-terminal His6-tagged ITK (352 to 617 residues) expressed in baculovirus infected Sf21 insect cells at 100 nM using poly (Glu, Tyr)4:1 as substrate measured after 1 hr by ELISA relative to control; in short: as §2
[17] = target: Vascular endothelial growth factor receptor 1 (Homo sapiens) (UniProt P17948); experiment: Inhibition of recombinant human VEGFR1 expressed in Spodoptera frugiperda insect cells at 10 nM using poly (Glu, Tyr)4:1 as substrate measured after 1 hr by ELISA relative to control; in short: as §2
[18] = target: Insulin receptor (Homo sapiens) (UniProt P06213); experiment: Inhibition of recombinant human N-terminal His6-tagged IR (1005 to 1310 residues) expressed in baculovirus infected Sf21 insect cells at 100 nM using poly (Glu, Tyr)4:1 as substrate measured after 1 hr by ELISA relative to control; in short: as §2
[19] = target: T1, Fibroblast growth factor receptor 3; experiment: Inhibition of recombinant human N-terminal His6-tagged FGFR3 (447 to 761 residues) expressed in baculovirus infected Sf21 insect cells using poly (Glu, Tyr)4:1 as substrate measured after 1 hr by ELISA; in short: as §1

Tyrosine-protein kinase ABL1 (Homo sapiens), sequence (P00519 whole entry, the tested form may be a part): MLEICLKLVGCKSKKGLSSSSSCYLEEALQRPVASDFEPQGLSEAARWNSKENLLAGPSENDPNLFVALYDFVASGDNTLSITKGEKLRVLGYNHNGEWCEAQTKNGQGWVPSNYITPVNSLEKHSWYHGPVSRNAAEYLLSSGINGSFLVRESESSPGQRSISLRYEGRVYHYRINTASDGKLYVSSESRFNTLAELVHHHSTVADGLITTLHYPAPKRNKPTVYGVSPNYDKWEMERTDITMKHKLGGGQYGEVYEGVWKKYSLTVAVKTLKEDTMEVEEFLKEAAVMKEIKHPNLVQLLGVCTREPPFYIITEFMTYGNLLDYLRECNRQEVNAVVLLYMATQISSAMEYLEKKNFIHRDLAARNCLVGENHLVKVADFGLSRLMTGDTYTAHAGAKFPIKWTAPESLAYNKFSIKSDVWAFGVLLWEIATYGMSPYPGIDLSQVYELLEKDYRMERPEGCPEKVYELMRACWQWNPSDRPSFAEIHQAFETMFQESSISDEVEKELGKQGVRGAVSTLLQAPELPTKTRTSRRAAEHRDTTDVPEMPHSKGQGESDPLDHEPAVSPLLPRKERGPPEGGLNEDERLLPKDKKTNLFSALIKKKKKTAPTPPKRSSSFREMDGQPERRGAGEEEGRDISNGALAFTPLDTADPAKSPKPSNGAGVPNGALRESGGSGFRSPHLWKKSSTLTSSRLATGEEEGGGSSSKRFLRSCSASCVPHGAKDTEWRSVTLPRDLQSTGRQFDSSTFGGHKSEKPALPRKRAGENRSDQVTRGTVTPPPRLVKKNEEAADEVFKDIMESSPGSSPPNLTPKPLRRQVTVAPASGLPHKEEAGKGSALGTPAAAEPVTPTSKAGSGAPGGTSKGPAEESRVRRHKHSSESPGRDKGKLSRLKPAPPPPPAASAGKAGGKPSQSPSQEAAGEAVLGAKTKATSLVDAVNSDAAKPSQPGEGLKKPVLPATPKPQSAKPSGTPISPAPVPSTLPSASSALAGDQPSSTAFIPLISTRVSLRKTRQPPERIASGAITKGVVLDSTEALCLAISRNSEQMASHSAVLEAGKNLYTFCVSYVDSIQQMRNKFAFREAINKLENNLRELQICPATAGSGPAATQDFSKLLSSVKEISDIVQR
Proto-oncogene tyrosine-protein kinase receptor Ret (Homo sapiens), sequence (P07949 whole entry): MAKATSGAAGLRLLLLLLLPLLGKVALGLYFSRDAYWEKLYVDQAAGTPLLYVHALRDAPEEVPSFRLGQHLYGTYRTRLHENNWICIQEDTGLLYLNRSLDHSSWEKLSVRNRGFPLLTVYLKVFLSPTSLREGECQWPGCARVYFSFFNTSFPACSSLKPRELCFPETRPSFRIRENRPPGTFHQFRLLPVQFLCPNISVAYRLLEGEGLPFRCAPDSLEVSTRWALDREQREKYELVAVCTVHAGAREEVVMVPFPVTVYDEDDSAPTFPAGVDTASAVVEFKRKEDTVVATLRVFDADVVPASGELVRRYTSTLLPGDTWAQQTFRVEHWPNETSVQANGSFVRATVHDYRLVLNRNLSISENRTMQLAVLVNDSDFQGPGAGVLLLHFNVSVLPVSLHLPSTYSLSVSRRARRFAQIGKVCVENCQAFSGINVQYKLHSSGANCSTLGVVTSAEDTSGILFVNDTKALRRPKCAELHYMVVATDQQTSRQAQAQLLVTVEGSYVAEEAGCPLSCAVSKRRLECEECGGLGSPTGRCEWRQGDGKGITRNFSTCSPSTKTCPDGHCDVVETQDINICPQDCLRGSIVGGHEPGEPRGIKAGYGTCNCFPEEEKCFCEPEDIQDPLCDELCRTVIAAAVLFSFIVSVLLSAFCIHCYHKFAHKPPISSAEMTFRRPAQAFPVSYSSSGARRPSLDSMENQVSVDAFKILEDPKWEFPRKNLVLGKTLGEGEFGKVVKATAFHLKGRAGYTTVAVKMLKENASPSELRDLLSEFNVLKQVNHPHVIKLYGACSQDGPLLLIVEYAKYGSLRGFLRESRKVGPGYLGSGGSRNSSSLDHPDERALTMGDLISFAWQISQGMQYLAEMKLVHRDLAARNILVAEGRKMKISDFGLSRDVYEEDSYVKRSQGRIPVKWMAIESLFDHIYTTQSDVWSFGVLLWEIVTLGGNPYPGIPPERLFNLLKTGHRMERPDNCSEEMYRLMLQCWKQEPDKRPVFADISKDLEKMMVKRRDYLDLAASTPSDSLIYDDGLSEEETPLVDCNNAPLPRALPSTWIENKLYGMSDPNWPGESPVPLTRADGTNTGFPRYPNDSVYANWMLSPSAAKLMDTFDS
Platelet-derived growth factor receptor beta (Homo sapiens), sequence (P09619 whole entry): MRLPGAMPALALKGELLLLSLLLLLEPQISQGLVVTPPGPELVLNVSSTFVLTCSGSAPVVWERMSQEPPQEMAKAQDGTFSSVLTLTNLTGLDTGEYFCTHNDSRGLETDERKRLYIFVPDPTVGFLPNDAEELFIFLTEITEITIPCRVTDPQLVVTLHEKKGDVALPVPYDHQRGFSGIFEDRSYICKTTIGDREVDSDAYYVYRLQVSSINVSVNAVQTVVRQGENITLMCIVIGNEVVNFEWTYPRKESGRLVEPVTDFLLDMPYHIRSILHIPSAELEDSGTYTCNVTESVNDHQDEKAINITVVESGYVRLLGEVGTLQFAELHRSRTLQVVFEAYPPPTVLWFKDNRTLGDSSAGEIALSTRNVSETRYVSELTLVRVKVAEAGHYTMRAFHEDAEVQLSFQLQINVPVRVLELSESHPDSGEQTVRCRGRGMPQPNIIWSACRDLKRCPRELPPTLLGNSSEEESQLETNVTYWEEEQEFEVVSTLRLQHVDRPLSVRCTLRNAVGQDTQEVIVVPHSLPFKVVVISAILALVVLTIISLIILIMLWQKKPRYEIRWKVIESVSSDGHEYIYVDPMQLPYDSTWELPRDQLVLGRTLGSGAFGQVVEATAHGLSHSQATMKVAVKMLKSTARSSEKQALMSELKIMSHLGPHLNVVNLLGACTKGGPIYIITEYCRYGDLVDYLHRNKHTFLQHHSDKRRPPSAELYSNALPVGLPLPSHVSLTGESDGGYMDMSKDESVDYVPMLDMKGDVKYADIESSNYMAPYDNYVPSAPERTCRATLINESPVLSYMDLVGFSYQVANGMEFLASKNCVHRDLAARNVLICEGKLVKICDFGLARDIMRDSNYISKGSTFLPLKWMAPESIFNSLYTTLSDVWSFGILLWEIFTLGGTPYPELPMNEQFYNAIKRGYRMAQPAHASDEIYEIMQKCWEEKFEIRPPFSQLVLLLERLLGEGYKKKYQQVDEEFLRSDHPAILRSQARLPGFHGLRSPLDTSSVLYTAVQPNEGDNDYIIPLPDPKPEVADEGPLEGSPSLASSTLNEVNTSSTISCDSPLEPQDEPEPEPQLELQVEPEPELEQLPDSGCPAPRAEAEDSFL
Vascular endothelial growth factor receptor 2 (Homo sapiens), sequence (P35968 whole entry): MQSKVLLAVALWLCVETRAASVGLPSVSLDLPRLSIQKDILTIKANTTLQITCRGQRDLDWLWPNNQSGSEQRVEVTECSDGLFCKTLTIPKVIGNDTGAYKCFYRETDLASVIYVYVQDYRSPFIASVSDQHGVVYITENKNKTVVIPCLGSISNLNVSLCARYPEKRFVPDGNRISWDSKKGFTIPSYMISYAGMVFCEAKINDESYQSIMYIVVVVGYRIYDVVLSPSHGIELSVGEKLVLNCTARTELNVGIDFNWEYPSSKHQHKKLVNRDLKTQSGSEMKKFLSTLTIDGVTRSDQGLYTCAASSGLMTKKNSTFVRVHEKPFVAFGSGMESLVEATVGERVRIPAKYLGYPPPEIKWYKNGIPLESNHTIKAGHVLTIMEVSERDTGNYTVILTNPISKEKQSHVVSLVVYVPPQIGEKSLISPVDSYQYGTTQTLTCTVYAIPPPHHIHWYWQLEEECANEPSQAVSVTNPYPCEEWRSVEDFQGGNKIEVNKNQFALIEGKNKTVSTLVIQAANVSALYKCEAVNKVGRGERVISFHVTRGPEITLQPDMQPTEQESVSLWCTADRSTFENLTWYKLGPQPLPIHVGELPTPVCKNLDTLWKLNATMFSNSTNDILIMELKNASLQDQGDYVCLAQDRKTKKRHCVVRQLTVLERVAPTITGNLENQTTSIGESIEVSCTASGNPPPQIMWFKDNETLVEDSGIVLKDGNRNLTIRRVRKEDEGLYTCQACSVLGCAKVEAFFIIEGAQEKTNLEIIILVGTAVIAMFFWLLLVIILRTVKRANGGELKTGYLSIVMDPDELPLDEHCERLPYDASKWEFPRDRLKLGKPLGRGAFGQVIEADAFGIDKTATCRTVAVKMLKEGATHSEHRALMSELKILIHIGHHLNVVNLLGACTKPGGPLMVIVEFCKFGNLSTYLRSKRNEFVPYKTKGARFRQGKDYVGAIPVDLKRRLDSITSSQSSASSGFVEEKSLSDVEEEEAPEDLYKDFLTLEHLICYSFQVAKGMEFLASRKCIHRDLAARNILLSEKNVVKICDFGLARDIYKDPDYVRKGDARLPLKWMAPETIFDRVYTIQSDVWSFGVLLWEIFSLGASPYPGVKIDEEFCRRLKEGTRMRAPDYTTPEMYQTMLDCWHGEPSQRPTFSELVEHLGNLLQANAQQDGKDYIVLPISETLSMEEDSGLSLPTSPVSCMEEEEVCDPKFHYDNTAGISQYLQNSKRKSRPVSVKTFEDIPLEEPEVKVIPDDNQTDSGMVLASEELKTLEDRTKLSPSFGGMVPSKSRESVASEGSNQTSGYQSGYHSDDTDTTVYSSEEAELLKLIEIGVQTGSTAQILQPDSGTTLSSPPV

inhibition [1]: 8.8%
inhibition [2]: 42.7%
inhibition [3]: 77.6%
IC50 (RAW264.7): 110 nM
inhibition [4]: 10.8%
inhibition [5]: 70.5%
inhibition [6]: 0%
clearance [7]: 46 mL/min/kg
inhibition [8]: 0%
inhibition [9]: 10.3%
inhibition [10]: 14.7%
inhibition [11]: 98.3%
inhibition [12]: 31.4%
inhibition [13]: 69.4%
inhibition [14]: 83.6%
inhibition [15]: 92.6%
inhibition [16]: 4.2%
inhibition [17]: 36.2%
inhibition [18]: 2.1%
IC50 [19]: > 1000 nM
SMILES: Cc1ccc(C(=O)Nc2ccc(Cl)cc2)cc1C#Cc1cc(-c2cnn(C)c2)cnc1N
